From ChEMBL document CHEMBL1121679, “Gastric antisecretory agents. 1. Antisecretory and antiulcer activity of 5H-[1]benzopyrano[2,3-b]pyridin-5-ylureas and 5H-[1]benzothiopyrano[2,3-b]pyridin-5-ylureas” (1981)

Tests used:
[1] = test system: Canis familiaris; assay: Antisecretory activity was evaluated in adult mongrel dog after iv administration at 5 mg/kg of dose, expressed as reduction of gastric output; type: functional, Canis lupus familiaris, Stomach
Outline: (§1)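 Conscious mongrel dogs with surgical Heidenhain pouches. Histamine was infused iv at 0.4 (μg/kg)/min, giving 50–60% of maximal acid output. The test agent was given iv or orally by gavage 1 h into the infusion. Acid output (volume × titrated acid) was collected in 30-min fractions and summed over 3 h, then compared with control runs in the same dog. Usually a single dog per compound.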

[2] = test system: Canis familiaris; assay: Antisecretory activity was evaluated in adult mongrel dog after po administration at 8 mg/kg of dose, expressed as reduction of gastric output; type: functional, Canis lupus familiaris, Stomach; outline: as §1
[3] = test system: Rattus norvegicus; assay: Antisecretory activity was evaluated in pylorus ligated rat after ip administration at 40 mg/kg of dose, expressed as reduction of gastric output; settings: route intraperitoneal
[4] = test system: Rattus norvegicus; assay: Compound was measured for percentage inhibition of aspirin-induced ulcers at 20 mg/kg after po administration; type: functional
Outline: (§2)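 Rats fasted 24 h received the test agent orally in 0.4% methylcellulose-saline, then 1 h later 100 mg/kg aspirin orally. Stomachs were removed 4 h after aspirin and opened along the greater curvature, and ulcers were counted under a 2× magnifier. Inhibition was based on mean lesion number vs controls. Eight rats per compound; Student's t test.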

[5] = test system: Canis familiaris; assay: Compound was measured for percentage reduction in food stimulated canine gastric acid secretion after iv administration at 5 mg/kg dosage; type: functional, Canis lupus familiaris, Stomach
Outline: (§3)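 Heidenhain pouch dogs given the test agent (iv or oral) together with a meal of 250 g ground cooked beef hearts. Acid output was collected and expressed as percent reduction relative to control studies in the same animal; n per entry as reported.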

[6] = test system: Canis familiaris; assay: Compound was measured for percentage reduction in food stimulated canine gastric acid secretion after po administration at 8 mg/kg dosage; type: functional, Canis lupus familiaris, Stomach; outline: as §3
[7] = test system: Canis familiaris; assay: Compound was measured for percentage reduction in insulin hypoglycemia stimulated canine gastric acid secretion after iv administration at 5 mg/kg dosage; type: functional, Canis lupus familiaris, Stomach
Outline: (§4)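 Dogs with simple gastric fistulas. The test agent (iv or oral) was given at the time of regular insulin injection. Gastric collections were made for 3 h, and percent reduction of acid output was calculated against control studies in the same animals; n per entry as reported.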

[8] = test system: Canis familiaris; assay: Compound was measured for percentage reduction in insulin hypoglycemia stimulated canine gastric acid secretion after po administration at 8 mg/kg dosage; type: functional, Canis lupus familiaris, Stomach; outline: as §4
[9] = test system: Canis familiaris; assay: Compound was measured for percentage reduction in dimaprit stimulated canine gastric acid secretion after iv administration at 5 mg/kg dosage; type: functional, Canis lupus familiaris, Stomach
Outline: (§5)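 Heidenhain pouch dogs. Acid output was summed over 3 h after dosing and expressed as percent reduction relative to control studies in the same animal; n per entry as reported.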

[10] = test system: Rattus norvegicus; assay: Compound was measured for percentage inhibition of aspirin-induced ulcers at 10 mg/kg after po administration; type: functional; outline: as §2
[11] = test system: Rattus norvegicus; assay: Compound was measured for percentage inhibition of aspirin-induced ulcers at 30 mg/kg after po administration; type: functional; outline: as §2
[12] = test system: Rattus norvegicus; assay: Compound was measured for percentage inhibition of aspirin-induced ulcers at 3 mg/kg after po administration; type: functional; outline: as §2
[13] = test system: Canis familiaris; assay: Compound was measured for percentage reduction in dimaprit stimulated canine gastric acid secretion after po administration at 8 mg/kg dosage; type: functional, Canis lupus familiaris, Stomach; outline: as §5
[14] = test system: Canis familiaris; assay: Compound was measured for percentage reduction in food stimulated canine gastric acid secretion after iv administration at 5 mg/kg dosag; type: functional, Canis lupus familiaris, Stomach; outline: as §3

SMILES | Reduction [1] | Reduction [2] | Reduction [3] | other results
CN(C(=O)NC(C)(C)C)C1c2ccccc2Oc2ncccc21 (stereo unspecified) | 35% | <30% | 82% | –
CN(C)C(=O)N(C)C1c2ccccc2Oc2ncccc21 (stereo unspecified) | <30% | – | 96% | inhibition in vivo at 20 mg/kg [4]: 100%
CNC(=O)N(C)C1c2cc(OC)ccc2Oc2ncccc21 (stereo unspecified) | 51% | <30% | 59% | –
CNC(=O)N(C)C1c2cccnc2Oc2c(F)cccc21 (stereo unspecified) | <30% | – | 35% | –
CN(C(N)=O)C1c2ccccc2Oc2ncccc21 (stereo unspecified) | 30% | – | 70% | –
CNC(=O)N(C)C1c2ccccc2Oc2cccnc21 (stereo unspecified) | 38% | 34% | 37% | –
CNC(=O)N(C)C1c2ccccc2Oc2ncccc21 (stereo unspecified) | 84% | <30% | – | Reduction [5]: 69%; Reduction [6]: <30%; Reduction [7]: 79%; Reduction [8]: <30%; Reduction [9]: 58%; inhibition in vivo at 10 mg/kg [10]: 89%; inhibition in vivo at 30 mg/kg [11]: 100%; inhibition in vivo at 3 mg/kg [12]: 51%
CNC(=O)N(C)C1c2cc(CO)ccc2Oc2ncccc21 (stereo unspecified) | <30% | – | <30% | –
CNC(=O)N(C)C1c2cc([N+](=O)[O-])ccc2Oc2ncccc21 (stereo unspecified) | <30% | – | 71% | –
CNC(=O)N(C)C1c2cc(F)ccc2Oc2ncccc21 (stereo unspecified) | 63% | <30% | 68% | –
CN(C(=O)N1CCCCC1)C1c2ccccc2Oc2ncccc21 (stereo unspecified) | 31% | – | 72% | –
CN(C(=O)Nc1ccccc1)C1c2ccccc2Oc2ncccc21 (stereo unspecified) | 55% | <30% | 45% | –
CNC(=O)NC1c2ccccc2Oc2ncccc21 (stereo unspecified) | 31% | – | 54% | –
CNC(=O)N(C)C1c2cccnc2Oc2c(Cl)cccc21 (stereo unspecified) | <30% | – | 60% | –
CNC(=O)N(C)C1c2ccccc2S(=O)(=O)c2ncccc21 (stereo unspecified) | <30% | – | <30% | –
CN/C(=N\CCSCc1nc[nH]c1C)NC#N [CIMETIDINE] | 84% | 86% | 74% | inhibition in vivo at 10 mg/kg [10]: 67%
NC(=O)NC1c2ccccc2Oc2ncccc21 (stereo unspecified) | 36% | – | 46% | –
CNC(=O)N(C)C1c2ccc(OC)cc2Oc2ncccc21 (stereo unspecified) | 54% | <30% | 60% | –
CN(C(=O)N1CCOCC1)C1c2ccccc2Oc2ncccc21 (stereo unspecified) | 64% | <30% | 95% | –
CNC(=O)N(C)C1c2ccccc2Sc2ncccc21 (stereo unspecified) | 80% | <30% | 96% | Reduction [6]: <30%; Reduction [7]: 97%; Reduction [8]: 62%; Reduction [9]: 78%; Reduction [13]: <30%; Reduction [14]: 78%; inhibition in vivo at 10 mg/kg [10]: 68%; inhibition in vivo at 30 mg/kg [11]: 100%; inhibition in vivo at 3 mg/kg [12]: 0%
CNC(=O)N(C)C1c2cccnc2Oc2cccc(C(F)(F)F)c21 (stereo unspecified) | <30% | – | 71% | –
CNC(=O)N(C)C1c2cc(C)ccc2Oc2ncccc21 (stereo unspecified) | 62% | <30% | 71% | –
CNC(=O)N(C)C1c2ccccc2Oc2ccncc21 (stereo unspecified) | <30% | – | 77% | –
CNC(=O)N(C)C1c2ccc(C)cc2Oc2ncccc21 (stereo unspecified) | 75% | <30% | 81% | –
CN(C)C(=O)NC1c2ccccc2Oc2ncccc21 (stereo unspecified) | 35% | <30% | 95% | inhibition in vivo at 30 mg/kg [11]: 74%
CNC(=O)N(C)C1c2cc(C(=O)OC)ccc2Oc2ncccc21 (stereo unspecified) | <30% | – | <30% | –
CNC(=O)N(C)C1c2ccc(C(F)(F)F)cc2Oc2ncccc21 (stereo unspecified) | <30% | – | 46% | –
CN1CCN(C(=O)N(C)C2c3ccccc3Oc3ncccc32)CC1 (stereo unspecified) | <30% | <30% | 94% | –
CNC(=O)N(C)C1c2cc(Cl)c(C)cc2Oc2ncccc21 (stereo unspecified) | <30% | – | 65% | –
